MrgX1 ag – agonists of human MrgX1 receptor, primary screen, HEK293 cells, Fluo-4 calcium flux. Mas-related G-protein coupled receptor member X1 (Homo sapiens), Q96LB2. Fluo-4 calcium fluorescence, agonist mode; stronger effect = higher value. B-score at 10 µM. 310,000 compounds, 0.44% hits. AID 588627, 2011;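 active = calcium response B-score plate-corrected fluorescence ratio at least 3 library SD, with starting fluorescence B-score inside 5 SD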
Target sequence (Q96LB2 whole entry, looked up): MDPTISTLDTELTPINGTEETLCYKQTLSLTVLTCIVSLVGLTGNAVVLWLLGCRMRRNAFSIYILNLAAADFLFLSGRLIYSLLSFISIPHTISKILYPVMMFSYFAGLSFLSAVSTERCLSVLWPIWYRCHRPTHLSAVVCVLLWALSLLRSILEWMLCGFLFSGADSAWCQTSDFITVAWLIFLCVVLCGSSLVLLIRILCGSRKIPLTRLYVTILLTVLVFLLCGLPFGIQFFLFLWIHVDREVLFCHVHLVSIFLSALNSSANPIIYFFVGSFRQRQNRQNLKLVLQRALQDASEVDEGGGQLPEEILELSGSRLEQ
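Test system: HEK293 cells stably expressing human MrgX1 receptor; amount: 15,000 cells per well; doses: compound delivered in addition one of three; times: overnight plating before 1 h dye loading; detection: Fluo-4 NW calcium-flux fluorescence, kinetic read; read-out basis: B-scored fluorescence response ratio; controls: positive and negative controls per plate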
Cl transport mod – KCC2 cotransporter modulators, thallium flux, primary screen, cell-based, HEK293 KCC2, FluoZin-2 fluorescence, MLSMR. Solute carrier family 12 member 5 (Homo sapiens), Q9H2X9. KCC2 cells, thallium flux FluoZin-2 fluorescence. B-score of Tl+ flux slope (higher = more flux/activation; lower = inhibition) at 10 µM. 190,000 compounds, 2.2% hits. AID 1456, 2008;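 active = thallium flux slope and its plate-corrected score both differing from the plate sample mean at a set confidence after two filtering rounds, in either direction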;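 also: slope of fluorescence scaled to starting intensity during 10 to 20 s after thallium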
RGS4 pot – RGS4 potentiators or activators, primary screen, cell-based, HEK293 M3R inducible RGS4, calcium flux; AID 463111, 2010; carbachol calcium flux Fluo4; stronger effect = lower value; B-score at 10 µM; 310,000 compounds, 0.92% hits;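 active = B-score of the integrated calcium signal more than 4 SD below the library mean, with starting fluorescence not abnormally high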;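 also: negative B-score means reduced calcium response which marks RGS4 activation or potentiation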
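test system = HEK293 cells with stable M3R and inducible RGS4 | schedule = recording 10 s baseline at 1 Hz, 100 s post-agonist | technique = Fluo4-AM (2 µM) calcium-flux fluorescence, kinetic read | measure = Agonist-evoked peak-minus-minimum fluorescence over baseline, integrated ratio, B score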
RGS4 inh – RGS4 inhibitors, primary screen, cell-based, HEK293 M3R inducible RGS4, calcium flux | 310,000 compounds, 0.45% hits | B-score at 10 µM | Fluo-4 calcium flux; stronger effect = higher value; triggered by carbachol at its EC20;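 active = B-score, a plate-corrected calcium signal, over three deviations above library mean, with baseline fluorescence within five deviations of library mean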;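 also: RGS4 expression induced by doxycycline in cells with stable M3 receptor; B-score is computed from the integrated fluorescence ratio over baseline after carbachol; higher B-score means a larger calcium signal and so more RGS4 inhibition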
Target sequence (P49798 whole entry, looked up): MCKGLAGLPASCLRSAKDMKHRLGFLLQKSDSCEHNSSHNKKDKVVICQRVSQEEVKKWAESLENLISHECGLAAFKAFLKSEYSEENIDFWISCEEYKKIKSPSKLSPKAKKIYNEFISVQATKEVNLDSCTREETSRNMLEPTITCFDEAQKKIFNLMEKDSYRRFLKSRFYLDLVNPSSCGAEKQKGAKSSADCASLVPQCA
MrgX1 antag – antagonists of human MrgX1 receptor, primary screen, HEK293 cells, Fluo-4 calcium flux; Mas-related G-protein coupled receptor member X1 (Homo sapiens), Q96LB2; BAM8-22 antagonism; stronger effect = lower value; B-score at 10 µM; 310,000 compounds, 1.3% hits;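 active = calcium-response B-score plate-corrected more than 3 library SD below zero, starting fluorescence within 5 deviations, no agonist response on first addition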;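 also: peak minus trough fluorescence over baseline after final BAM8-22 challenge near maximal dose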
MrgX1 allo act – positive allosteric modulators of MrgX1, primary screen, HEK293 cells, Fluo-4 calcium flux; Mas-related G-protein coupled receptor member X1 (Homo sapiens), Q96LB2; AID 588675, 2011; FDSS; stronger effect = higher value; 310,000 compounds, 0.63% hits; B-score at 10 µM;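 active = plate-corrected calcium response at least 3 library SD above typical, normal starting fluorescence, not activating the receptor alone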;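 also: compound read alongside a low EC10 to EC30 dose of BAM8-22 agonist; peak minus trough fluorescence over baseline measured at the second addition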
MrgX1 ant reconf – MrgX1 receptor antagonists, duplicate retest, confirmation, HEK293 cells, Fluo-4 calcium flux | shares compounds with MrgX1 antag | BAM8-22 calcium flux; stronger effect = lower value | remaining BAM8-22 calcium response % of control (stronger effect = lower value), % at 10 µM | 2,300 compounds, 19% hits;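 active = remaining agonist calcium response no higher than 100% minus 3 SD of agonist-only control wells, with starting fluorescence near control levels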;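 also: agonist BAM8-22 given at a near maximal EC90 to ECmax level; peak minus minimum fluorescence divided by baseline after agonist addition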
HEK293 Ca flux – nonspecific calcium signal in parental HEK293, confirmation, counter-screen for MrgX1 antagonist project, parental HEK293 cells, Fluo-4 calcium flux; shares compounds with MrgX1 antag; Fluo-4 calcium fluorescence, FDSS; fluorescence ratio F(max-min)/F0 at 10 µM; 4,000 compounds, 2% hits; AID 624111, 2012;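 active = duplicate-averaged calcium fluorescence ratio at least three times the standard deviation of buffer wells, a nonspecific response in parental cells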
HEK293 Ca counter – calcium response in parental HEK293 cells, primary screen, counter-screen for MrgX1 allosteric activator project, cell-based, Fluo-4 calcium flux, duplicate; shares compounds with MrgX1 antag; Fluo-4 fluorescence ratio; stronger effect = higher value; fluorescence ratio F(max-min)/F0 at 10 µM; 4,000 compounds, 0.4% hits; AID 624114, 2012;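 active = calcium fluorescence ratio, averaged over duplicates, at least 3 SD of the buffer-well ratio, meaning a nonspecific response in receptor-free cells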;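 also: untransfected parental HEK293 lacking MrgX1 used as counterscreen for MrgX1 allosteric activators; fluorescence change taken during the second addition on a kinetic imager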
HEK293 Ca cntr2 – calcium response in parental HEK293 cells, primary screen, counter-screen for MrgX1 agonist project, cell-based, Fluo-4 calcium flux, duplicate, agonist mode; shares compounds with MrgX1 antag; Fluo-4 calcium fluorescence (FDSS); stronger effect = higher value; fluorescence ratio F(max-min)/F0 at 10 µM; 4,000 compounds, 8.7% hits; AID 624115, 2012;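 active = calcium fluorescence ratio at least three times the spread of buffer wells, meaning a non-specific response in parental cells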
Each line names hits and unclear results; the compound was inactive in the other large screens (follow-up assays come after a bar, where shown). An excerpt weighted towards active compounds, which were near 4.7% of everything screened.

CCCCc1nnc(SC(C)C(=O)Nc2nccs2)n1C (centres undefined)	none (no result: Cl transport mod)
CC(C)Cc1ccc(C(C)C(=O)Nc2ccc(O)cc2)cc1 (centres undefined)	MrgX1 antag -8.2 | MrgX1 ant reconf inactive | HEK293 Ca flux inactive | HEK293 Ca counter inactive | HEK293 Ca cntr2 66.3
COC(=O)COc1cccc2c(=O)n(CC(=O)N3CCCc4ccccc43)ccc12	MrgX1 antag -8.94 (no result: Cl transport mod) | MrgX1 ant reconf inactive | HEK293 Ca flux inactive | HEK293 Ca counter inactive | HEK293 Ca cntr2 inactive
Cc1ccc(Cc2cnc(N3C(=N)SC(c4ccccc4)C3=O)s2)cc1 (centres undefined)	MrgX1 antag -5.2 | MrgX1 ant reconf inactive | HEK293 Ca flux inactive | HEK293 Ca counter inactive | HEK293 Ca cntr2 inactive
COc1ccc(OCc2nc3ccc(S(=O)(=O)Nc4ccccc4Cl)cc3[nH]2)cc1	MrgX1 antag -6.1 | MrgX1 ant reconf inactive | HEK293 Ca flux inactive | HEK293 Ca counter inactive | HEK293 Ca cntr2 inactive
C=CCn1c(CC(=O)OC)csc1=Nc1ccc(C(C)=O)cc1	MrgX1 antag -5.19 | MrgX1 ant reconf inactive | HEK293 Ca flux inactive | HEK293 Ca counter inactive | HEK293 Ca cntr2 inactive
O=C(Cn1nc(C(F)(F)F)cc1C1CC1)Nc1ccccc1F	MrgX1 antag -5.08 | MrgX1 ant reconf inactive | HEK293 Ca flux inactive | HEK293 Ca counter inactive | HEK293 Ca cntr2 inactive
COc1cccc(-n2nnc3c(=O)n(CC(=O)N4CCC(Cc5ccccc5)CC4)cnc32)c1	MrgX1 antag -7.5 (no result: Cl transport mod) | MrgX1 ant reconf inactive | HEK293 Ca flux inactive | HEK293 Ca counter inactive | HEK293 Ca cntr2 inactive
Nc1c(S(=O)(=O)c2ccccc2)c2nc3ccccc3nc2n1Cc1ccco1	none (no result: Cl transport mod)
N#Cc1cc([N+](=O)[O-])ccc1NC(=O)COC(=O)CC1CCCC1	none
COc1ccc(OC)c(N=c2ssnc2Cl)c1	none
CCOC(=O)c1cc(-c2ccc(Cl)cc2)nc2c1c(=O)[nH]c(=O)n2CCOC	none
COc1ccccc1N(Cc1ccccc1)S(=O)(=O)c1cc(C(=O)O)ccc1Cl	none
COC(=O)NNC(=O)c1ccccc1OC	none
OC1CCN(CC(O)C(F)(F)F)CC1 (centres undefined)	MrgX1 antag -5.7 | MrgX1 ant reconf inactive | HEK293 Ca flux inactive | HEK293 Ca counter inactive | HEK293 Ca cntr2 inactive
CCOc1ccc(NC(=O)Cc2ccc(NC3=NC4CS(=O)(=O)CC4S3)cc2)cc1 (centres undefined)	none (no result: Cl transport mod)
C=CCOc1c(Br)cc(CNn2nnnc2N)cc1OCC	MrgX1 antag -4.84 | MrgX1 ant reconf inactive | HEK293 Ca flux inactive | HEK293 Ca counter inactive | HEK293 Ca cntr2 inactive

Compound activity deposited in PubChem BioAssay by several laboratories.
